Rows were chosen to be rich in hits. Some 3.8% of all compounds tested hit in one or more screens of this group.
Yeast life ext = compounds extending yeast replicative lifespan, primary screen, S. cerevisiae, OD615; 130,000 tested, 0.68% active; inhibition of the nicotinamide effect, % at 10 µM; AID 775, 2007; S. cerevisiae growth with nicotinamide; deaD strain in restrictive glucose medium;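 active = inhibition above a set limit, placed 3 SD over the median of all compounds, cut at about 26% in these data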;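 note: 0% = nicotinamide-treated wells and 100% = cells grown without nicotinamide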
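Assay system: engineered S. cerevisiae DeaD replicative-lifespan strain, galactose-grown log-phase cells; Buffer or medium: CSMM-D glucose medium, restrictive; Probe or stimulus: nicotinamide 1.5 mM; Compound: single dose 10 µM compound, 0.25% DMSO; Schedule: 4 h preincubation then 48 h treatment at 30 °C; Technique: OD615 measurement.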
RAM inhibit = inhibitors of the yeast RAM network, primary screen, dse1pr::URA3 reporter, 5-FOA selection | S. cerevisiae dse1pr::URA3 reporter, 5-FOA growth OD615, 2 d; analog-sensitive cbk1-as2 kinase mutant strain | inhibition, % at 50 µM | 190,000 tested, 1.8% active | AID 868, 2007;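 active = inhibition above a set limit, 3 SD over mean compound inhibition, cut at about 8.4% in these data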;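 note: 0% = DMSO-only wells with no growth and 100% = 10 µM 1-NA-PP1 full growth; inhibition rescues growth on 5-FOA so higher OD means more RAM inhibition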
Measles CPE = compounds protecting cells from measles virus cytopathic effect, primary screen, measles RdRp inhibitor project, single point, MLSMR library, absorbance; Measles virus-infected cells, CPE protection; protection (pct of control), % at 4 µM; 140,000 tested, 1.5% active; AID 841, 2007; in the data active = protection mostly above about 24%, no sharp cut-off; inactive = mostly below about 26%
Yeast growth inh = growth inhibitors of yeast BB579 in restrictive medium, primary screen, yeast lifespan-shortening project, S. cerevisiae; OD615, 48 h; inhibition, % at 10 µM; 140,000 tested, 0.51% active;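 active = inhibition above a set limit, 3 SD over the mean compound inhibition, cut at about 44% in these data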
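Assay system – yeast BB579 (DeaD) · Dosing – single compound dose of 10 µM, 0.25% DMSO final · Detection – OD615 turbidity measurement · Buffer or medium – CSMM-D restrictive synthetic medium containing dextrose (glucose) · Benchmarks – positive control amphotericin B 10 µg/mL · Incubation – 48 h exposure, 30 °C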
The depositor's hits bear a star; · = no result given.

SMILES	Yeast life ext	RAM inhibit	Measles CPE	Yeast growth inh
O=C(Cc1cccs1)Nc1cccc(-c2ccc3nncn3n2)c1	·	8.5*	·	·
CC(C)Cc1nc(N2CCN(C(=O)c3ccco3)CC2)c(C#N)c2c1CCC2	-19	9.2*	9	-25
CC(=O)NC(c1ccccc1)c1cc([N+](=O)[O-])c2cccnc2c1O (stereo not drawn)	·	2	·	·
CCOc1nc(C#N)nc(N2CCCCC2)n1	24	2	36*	-36
COCC1CCN(Cc2cn(-c3ccccc3F)nc2-c2cc(C)sc2C)CC1	·	0	·	·
O=C(NCCc1c[nH]c2ccccc12)c1cccnc1	-6	-1	74*	-21
CCN(CC(=O)NCc1ccc(Cl)cc1)S(=O)(=O)c1ccc(NC(C)=O)cc1	·	0	·	·
CC(=O)Nc1ccc(C(=O)OCc2ccccc2Br)cc1	·	8.8*	·	·
COc1ccc(/C=C2\CC/C(=C\c3ccc(OC)c(OC)c3)C2=O)cc1OC	7	11*	6	-50
C=CCn1c(COc2cccc(C)c2)nnc1SCn1nnc2ccccc2c1=O	0	-1	6	-13
O=S1(=O)C=C(Sc2nnc(-c3ccccc3)o2)c2ccccc21	43*	3	-1	36
O=C(NCc1cccs1)C(=O)c1cn(CC(=O)N2CCCC2)c2ccccc12	·	2	·	·
CCOC(=O)CNC(=O)C12CC3CC(C1)CC(c1ccc(C)cc1)(C3)C2	·	1	·	·
CC1CCN(C(=O)COC(=O)[C@H](C)NS(=O)(=O)/C=C/c2ccccc2)CC1	-4	3	2	-16
Cc1cccc(NC(=O)c2oc3ccc(S(=O)(=O)N4CCOCC4)cc3c2C)c1C	-6	6	9	-26
CCc1ccc(C(=O)Cn2ncc(Cl)c(Cl)c2=O)cc1	-2	4	2	-20
O=C(O)C1CCCN1S(=O)(=O)c1ccc(Cl)c(Cl)c1 (stereo not drawn)	-4	1	15	-10
COc1ccc2c(c1O)C(=O)c1ccccc1C2=O	·	2	·	·
Cc1cccc(NC(=O)c2cc(-c3ccccn3)nc3ccccc23)c1C	·	0	·	·
COc1cccc(CN(C)C(=O)c2csc3c2CCCC3)c1OC	·	0	·	·
O=C(NNC(=S)NC(=O)c1cccnc1)c1ccc(Cl)cc1	43	1	2	-18
CCCCCCCOC(=O)C[N+](C)(C)CCOC1CC2CCC1(C)C2(C)C (stereo not drawn)	-12	-3	12	100*
CSc1nc2ccccc2cc1/C=C(\C#N)c1ccccc1	-6	6	4	-62
CCOc1cc(C2NC(=O)NC(C)=C2C(=O)OCc2ccccc2)ccc1O (stereo not drawn)	-14	1	47*	-23
Cc1cccc(C)c1NC(=O)N1CCC(n2cnc3ccccc32)CC1	-19	1	13	9
SMILES	Yeast life ext	RAM inhibit	Measles CPE	Yeast growth inh
O=C(c1ccccc1)n1ccc(-c2cnc(-c3ccccc3)s2)n1	-1	7	7	-15
CCN(CC)S(=O)(=O)c1ccc(C(=O)Nc2nnc(-c3ccco3)o2)cc1	·	7	·	·
Cc1c(/C=N/NC(=O)CNc2ccccc2)c2ccccn2c1C(=O)c1ccccc1	1	-1	23*	1
CCOC(=O)c1cnc(SC)nc1Oc1cccc(NS(=O)(=O)c2ccccc2)c1	3	6	20	-14
CCn1nc(C)c(CNC(=O)Nc2ccccc2C(=O)OC)c1C	·	0	·	·
O=C(NCc1ccco1)c1ccc(COc2cccc3ccccc23)cc1	-1	8	19	-4
CCCN(CC(=O)Nc1ccccc1C)C(=O)CCl	·	0	·	·
Cc1ccc2cc3c(N)c(C(=O)Nc4c(C)[nH]c(=O)[nH]c4=O)sc3nc2c1	2	9.5*	8	-22
O=C(c1ccc(CNS(=O)(=O)c2ccccc2)cc1)N1CCN(Cc2ccccc2)CC1	-3	0	28*	-69
CC(C)CCNC(=O)C(c1ccco1)N(Cc1ccccc1)C(=O)c1snc(C(N)=O)c1N (stereo not drawn)	5	1	16	-12
Cc1ccc(-c2csc(NC(=O)COC(=O)c3cccc(S(=O)(=O)N4CCOCC4)c3)n2)cc1	-9	4	28*	15
CCOC(=O)c1c(/N=C/c2cccc([N+](=O)[O-])c2O)sc(C)c1C	-6	0	16	75*
Cc1nc2c(F)c(F)c(C(F)(F)F)c(F)c2[nH]1	-16	1	11	57*
COc1ccc2c(c1)Cc1sc(NC(=O)c3ccco3)nc1-2	-26	5	2	-44
CCCCn1c(N)c(S(=O)(=O)c2ccc(C)cc2)c2nc3ccccc3nc21	3	9.5*	9	-21
CCOc1ccc(N2C(=O)c3ccc(C(=O)OCc4c(C)noc4C)cc3C2=O)cc1	-5	3	1	-23
COc1ccc(CC(=O)Nc2nnc(SCC(=O)NCc3ccco3)s2)cc1OC	·	6	·	·
CC(O)c1nc2ccccc2n1CC(=O)N1CCN(c2ccccc2)CC1 (stereo not drawn)	·	2	·	·
O=C(NC(c1ccccc1)c1ccccc1)c1cccc(S(=O)(=O)NCc2ccccc2)c1	8	8.6*	1	-17
Cc1ccc(N2NC(C)(c3cccs3)NC2=S)cc1 (stereo not drawn)	-10	-1	26	98*
O=C(NC(=S)N1CCN(c2ccc([N+](=O)[O-])cc2)CC1)c1ccccc1F	2	4	5	-27
COc1cccc(/C=C/C(=O)c2ccc[nH]2)c1	-17	-1	11	-79
Cc1cccc2sc(NNC(=O)c3ccc4c(c3)OCCO4)nc12	-5	-1	37*	10
CC(=O)Nc1ccc(NC(=O)COC(=O)c2cnccn2)cc1	·	2	·	·
COC(=O)COc1cccc(NC(=O)c2cccc(C)c2)c1	·	0	·	·
SMILES	Yeast life ext	RAM inhibit	Measles CPE	Yeast growth inh
Cc1ccc(N2CC(O)(c3cccs3)[N+]3=C2CCCC3)cc1 (stereo not drawn)	·	2	·	·
O=C(/C=C/c1ccccc1)NC(NC(=S)Nc1ccc(Cl)cc1)C(Cl)(Cl)Cl (stereo not drawn)	-9	10*	8	-43
COc1cc(CO)ccc1OCc1nnnn1-c1ccc(C)cc1	·	0	·	·
O=C(CSc1nnc(SCc2cccc3ccccc23)s1)c1ccc2c(c1)OCO2	-7	8.8*	20	-36
Cc1ccc(C)[n+](CC(=O)c2ccc(-c3ccccc3)cc2)c1	·	1	·	·
Cc1ccc(NC(=O)C(C)c2cccc(C(=O)c3ccccc3)c2)cc1O (stereo not drawn)	7	8.8*	19	-56
COc1ccc(CN(CC(=O)NC2CCCC2)C(=O)c2ccc(-c3ccccc3)[nH]2)cc1	·	8.8*	·	·
CCn1ncc(Br)c1C(=O)Nc1ccn(C23CC4CC(CC(C4)C2)C3)n1	-5	1	41*	-9

Screening results as filed in PubChem BioAssay.
